Assay results published in ChEMBL document CHEMBL1124448, “Comparison of the biological effects of selected 5,8-dideazafolate analogues with their 2-desamino counterparts” (J Med Chem, 1989).

Legend:
L1210 [1] = experiment: Inhibition of the growth of methotrexate resistant L1210 leukemia/R 81 cells in culture; assay type: functional, cell-based; settings: Mus musculus
Method in brief: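 MTT viability assay, 48 h. Log-phase cells were plated at […] onto serial drug dilutions in RPMI 1640 with 10% fetal bovine serum, in 8% CO2, humidified. MTT (5 mg/mL stock) was added for 3 h and the formazan dissolved in 0.04 N HCl/2-propanol. A570 was read within 1 h. Each plate carried no-drug control and no-cell blank rows. IC50 determined.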

L1210 [2] = experiment: Inhibition of the growth of methotrexate sensitive L1210 leukemia/S cells in culture; assay type: functional, cell-based; settings: Mus musculus
Method in brief: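 MTT viability assay, 48 h. MTT (5 mg/mL stock) was added for 3 h and the formazan dissolved in 0.04 N HCl/2-propanol. A570 was read within 1 h. Each plate carried no-drug control and no-cell blank rows. IC50 determined.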

Thymidylate synthase = Thymidylate synthase (Mus musculus, UniProt P07607); experiment: Inhibition of L1210 leukemia thymidylate synthase (TS) enzyme; settings: read-out: I50
Chain of Thymidylate synthase (P07607 whole entry): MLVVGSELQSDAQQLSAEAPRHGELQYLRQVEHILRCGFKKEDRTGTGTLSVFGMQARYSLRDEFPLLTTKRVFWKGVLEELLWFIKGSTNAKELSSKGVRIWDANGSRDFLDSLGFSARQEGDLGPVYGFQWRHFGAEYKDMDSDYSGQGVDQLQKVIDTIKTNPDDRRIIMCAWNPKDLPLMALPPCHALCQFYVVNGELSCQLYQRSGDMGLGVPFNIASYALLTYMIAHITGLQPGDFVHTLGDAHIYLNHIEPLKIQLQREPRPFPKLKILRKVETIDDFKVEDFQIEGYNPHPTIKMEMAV

IC50 (L1210 [1]) [µM]	IC50 (L1210 [2]) [µM]	IC50 (Thymidylate synthase) [µM]	Structure (SMILES)
> 200	7.6		Nc1nc(=O)c2cc(CSc3ccc(C(=O)NC(CCC(=O)O)C(=O)O)cc3)ccc2[nH]1 (stereo not given)
39	1.2		Nc1nc(O)c2cc(COc3ccc(C(=O)NC(CCC(=O)O)C(=O)O)cc3)ccc2n1 (stereo not given)
> 200	0.53	25	O=C(O)CCC(NC(=O)c1ccc(CNc2ccc3ncnc(O)c3c2)cc1)C(=O)O (stereo not given)
75	0.27		C#CCN(Cc1ccc2ncnc(O)c2c1)c1ccc(C(=O)NC(CCC(=O)O)C(=O)O)cc1 (stereo not given)
> 200	1.3	13.8	O=C(O)CCC(NC(=O)c1ccc(SCc2ccc3ncnc(O)c3c2)cc1)C(=O)O (stereo not given)
> 200	0.28	49	O=C(O)CCC(NC(=O)c1ccc(OCc2ccc3ncnc(O)c3c2)cc1)C(=O)O (stereo not given)
> 200	3.2		Nc1nc(=O)c2cc(NCc3ccc(C(=O)NC(CCC(=O)O)C(=O)O)cc3)ccc2[nH]1 (stereo not given)
116			C#CCN(Cc1ccc2[nH]c(N)nc(=O)c2c1)c1ccc(C(=O)NC(CCC(=O)O)C(=O)O)cc1 (stereo not given)
186	0.0044		CN(Cc1cnc2nc(N)nc(N)c2n1)c1ccc(C(=O)N[C@@H](CCC(=O)O)C(=O)O)cc1 [METHOTREXATE]
